Assay results taken from paper PMC9099131 (Clinical and Translational Science, 2022).
Converted amounts (≈) assume the structure as drawn.

Experiments:
[1] = Single-dose plasma pharmacokinetics of trazpiroben alone and with esomeprazole; format: in vivo, human (healthy adults); conditions: for AUC∞, Geometric LSM / Cmax, Geometric LSM: ANOVA
How it was run: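 Healthy adults dosed orally with 25 mg on day 1; after a 4-day washout, the proton pump inhibitor was given at 40 mg once daily on days 8–12, with 25 mg co-dosed 1 h after it on day 11 following a ≥10 h fast. Plasma was sampled predose to 48 h and assayed by validated LC-MS/MS (0.05–50.00 ng/ml), with BLQ values set to zero. Noncompartmental parameters were derived, and ln AUC∞/Cmax were analysed by ANOVA (treatment fixed, participant random).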

[2] = ref data on file, cited from earlier work
[3] = trazpiroben 25 mg alone, N = 12
[4] = trazpiroben 25 mg and esomeprazole 40 mg, N = 12
[5] = plasma, single oral dose trazpiroben 25 mg alone, N = 12
[6] = single dose alone or in the presence of esomeprazole
[7] = single oral dose trazpiroben 25 mg alone, N = 12
[8] = single oral dose trazpiroben 25 mg with esomeprazole 40 mg once daily, N = 12
[9] = trazpiroben 25 mg with esomeprazole 40 mg vs alone
[10] = single oral dose of trazpiroben 25 mg alone on day 1

## O=C(O)c1cccc(CN2CN(C3CCCCC3)C3(CCN(CCCC(=O)c4ccccc4)CC3)C2=O)c1 [Trazpiroben]
[1]; [3]
  AUC∞, Geometric LSM: 44.03 ng·h/mL
  Cmax, Geometric LSM: 19.76 ng/mL
[1]; [4]
  AUC∞, Geometric LSM: 38.85 ng·h/mL
  Cmax, Geometric LSM: 17.24 ng/mL
[1]; [5]
  AUC∞, Geo. mean (CV%): 44.03 (27.50) ng h/ml
  Cmax, Geo. mean (CV%): 19.76 (36.50) ng/ml
  Tmax, Median (min, max): 1.00 (0.50, 1.53) h
  t1/2, Mean (±SD): 6.21 ± 3.96 h
[1]; [6]
  approximate half-life of biphasic decline: 6 to 7 h
  time postdose at which mean plasma concentration peaked: around 1 h
[1]; [7]
  CL/F, Geo. mean (CV%): 567.90 (27.50) L/h
  Vz/F, Geo. mean (CV%): 4137.00 (77.80) L
[1]; [8]
  CL/F, Geo. mean (CV%): 643.50 (31.10) L/h
  Vz/F, Geo. mean (CV%): 4716.00 (102.00) L
[1]; [9]
  GMR for plasma AUC∞ lower following co-administration versus trazpiroben alone: 11.8%
  GMR for plasma Cmax lower following co-administration versus trazpiroben alone: 12.8%
[2]; pH 1.15
  mean solubility: 1210 µg/mL
[2]; pH 6.97
  solubility: 50 µg/mL (≈ 96.6 µM)
Following both treatments
  vital sign and ECG parameters: no clinically meaningful changes
Healthy adults, administration alone and alongside esomeprazole
  tolerability: well‐tolerated
Single agent or co-administered with esomeprazole
  CNS or cardiovascular safety concerns: no CNS or cardiovascular safety concerns were observed
[10]
  Number of participants with treatment‐emergent AEs: 2 (17) n (%)
  Participants reporting AEs: Folliculitis: 0 (0) n (%)
  Participants reporting AEs: General disorders and administration site conditions: 0 (0) n (%)
  Participants reporting AEs: Headache: 1 (8) n (%)
  Participants reporting AEs: Infections and infestations: 0 (0) n (%)
  Participants reporting AEs: Influenza‐like illness: 0 (0) n (%)
  Participants reporting AEs: Menstruation delayed: 0 (0) n (%)
  Participants reporting AEs: Nervous system disorders: 1 (8) n (%)
  Participants reporting AEs: Oropharyngeal pain: 0 (0) n (%)
  Participants reporting AEs: Reproductive system and breast disorders: 0 (0) n (%)
  Participants reporting AEs: Respiratory, thoracic, and mediastinal disorders: 1 (8) n (%)
  Participants reporting AEs: Throat irritation: 1 (8) n (%)
  Participants reporting AEs: Vessel puncture site pain: 0 (0) n (%)
  Participants reporting AEs: Vessel puncture site reaction: 0 (0) n (%)
Whole study, 12 participants
  deaths, serious AEs, discontinuations due to AEs: No deaths, serious AEs, or discontinuations due to AEs were reported
